Data set [1] in a line: Cytotoxicity against human MDA-MB-468 cells after 48 hrs by SRB assay. It is filed as functional. The note with it: MDA-MB-468, 48 h, read-out: LC50 (the source's name). The essentials: (§1)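 Cells grown in RPMI-1640 with 50 µg/mL gentamicin and 10% FBS at 37°C, 5% CO2, and passaged under 3 months after revival. Sulforhodamine B assay after 48 h of compound exposure, with cell density measured at time of treatment (T0). LC50 (50% cell death vs T0) interpolated by nonlinear regression. At least 3 independent experiments, each concentration in triplicate.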
In general terms: Sulforhodamine B stains cellular protein and so reports cell mass.

Data set [2] in a line: Cytotoxicity against human HCC70 cells after 48 hrs by SRB assay. The note with it: HCC70, 48 h, read-out: LC50 (the source's name). It is filed as functional. Put shortly: as §1
Data set [3] is described as follows: Cytotoxicity against human BT549 cells after 48 hrs by SRB assay. The note with it: BT-549, 48 h, read-out: LC50 (the source's name). Format: functional. Put shortly:
as §1

Data set [4] is described as follows: Cytotoxicity against human MDA-MB-231 cells after 48 hrs by SRB assay. Format: functional. As to conditions: MDA-MB-231, 48 h, read-out: LC50 (the source's name). The essentials:
(§2)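 Cells grown in IMEM with 25 µg/mL gentamicin and 10% FBS at 37°C, 5% CO2, and passaged under 3 months after revival. Sulforhodamine B assay after 48 h of compound exposure, with cell density measured at time of treatment (T0). LC50 (50% cell death vs T0) interpolated by nonlinear regression. At least 3 independent experiments, each concentration in triplicate.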

The nature of data set [5]: Cytotoxicity against human MDA-MB-453 cells after 48 hrs by SRB assay. Format: functional. The note with it: MDA-MB-453, 48 h, read-out: LC50 (the source's name). The essentials:
as §2

A short description of data set [6]: Cell cycle arrest in human MDA-MB-468 cells assessed as accumulation at G0/G1 phase at 1 to 10 uM after 18 hrs by propidium iodide staining based FACS analysis. Format: functional. The essentials:
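MDA-MB-468 cells (RPMI-1640, 10% FBS, gentamicin) exposed to vehicle (DMSO) or compound for 18 h. Cells harvested and stained with Krishan's reagent (PI). DNA content read on a Muse Cell Analyzer to give phase distribution. n = 3; two-way ANOVA with Dunnett's post-hoc test.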
A general note: In flow cytometry, cells or beads pass a laser one at a time.

Data set [7] addresses Cellular tumor antigen p53 (Homo sapiens) (UniProt P04637). Put plainly: Induction of p53 phosphorylation at serine15 in whole cell human MDA-MB-468 cell lysates at 1 uM by antibody microarray assay. Format: cell-based. The note with it: TDE = time-dependent effect. Put shortly: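 MDA-MB-468 whole-cell lysates, prepared as for immunoblotting after early post-treatment time points, applied to a PathScan intracellular signaling antibody array with fluorescent readout. Near-infrared signals imaged and quantified.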

The target is the same in data set [8]. Nature of the data set: Induction of p53 phosphorylation at serine15 in human MDA-MB-468 cells after 2 hrs at 1 uM by immunoblot analysis. It is filed as cell-based. Put shortly: (§3)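 Whole-cell lysates of MDA-MB-468 cells taken after vehicle or compound treatment for the stated times. Lysis buffer held protease inhibitors, PMSF and Na3VO4. Equal protein run on SDS-PAGE, blotted to PVDF and probed for phospho-S345-Chk1, phospho-T68-Chk2 and phospho-S15-p53 alongside total proteins and β-actin. Read by near-infrared fluorescent secondaries.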

The target of data set [9] is Serine/threonine-protein kinase Chk2 (Homo sapiens) (UniProt O96017). Put plainly: Induction of CHK2 phosphorylation at T68-residue in human MDA-MB-468 cells at 1 uM after 2 hrs by immunoblot analysis. Format: cell-based. The essentials: as §3
The target in data set [10] is T1, Serine/threonine-protein kinase Chk1 (Homo sapiens) (UniProt O14757).
T1 sequence (whole entry): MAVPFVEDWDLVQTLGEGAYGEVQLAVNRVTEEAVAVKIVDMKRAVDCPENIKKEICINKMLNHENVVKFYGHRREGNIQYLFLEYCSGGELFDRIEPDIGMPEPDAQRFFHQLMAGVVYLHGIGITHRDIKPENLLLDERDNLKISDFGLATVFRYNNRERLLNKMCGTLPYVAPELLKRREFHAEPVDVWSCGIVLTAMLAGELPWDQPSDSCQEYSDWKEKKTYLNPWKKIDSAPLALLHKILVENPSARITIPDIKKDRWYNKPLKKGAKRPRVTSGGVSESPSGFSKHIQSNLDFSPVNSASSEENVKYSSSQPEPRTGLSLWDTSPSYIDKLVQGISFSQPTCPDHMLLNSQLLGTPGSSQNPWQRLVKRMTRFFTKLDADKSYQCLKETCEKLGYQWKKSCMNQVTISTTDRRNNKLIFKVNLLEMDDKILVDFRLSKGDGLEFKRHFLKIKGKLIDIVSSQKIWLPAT
Put plainly: Induction of CHK1 phosphorylation at S345-residue in human MDA-MB-468 cells at 1 uM after 4 hrs by immunoblot analysis. Format: cell-based. The essentials:
as §3
On the technique in general: A western blot detects proteins with antibodies after separation by electrophoresis.

Data set [11] relates to MDA-MB-468. Nature of the data set: Induction of DNA double stranded break in human MDA-MB-468 cells assessed as increase in gamma-H2A.X foci at 1 to 10 uM after 18 hrs by nucblue staining based immunofluorescent microscopic analysis. It is filed as functional, cell-based. Put shortly: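 MDA-MB-468 cells on glass coverslips, adhered overnight, then exposed 18 h. Paraformaldehyde fixation, blocking in 10% bovine calf serum/DPBS 20 min at room temperature, then anti-γ-H2A.X in 1% BSA/0.3% Triton X-100. Detection with Alexa Fluor 594 secondary and NucBlue nuclear counterstain at 60× objective. Two independent experiments, each concentration in duplicate.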

Data set [12] concerns MDA-MB-468. Nature of the data set: Antitumor activity against human MDA-MB-468 cells xenografted in athymic nude mouse assessed as tumor growth inhibition at 5 mg/kg, ip administered daily for 21 days measured on day 21 post dose relative to control. Format: functional, organism-based. Put shortly: (§4)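 Female athymic nude mice implanted s.c. bilaterally in each flank with 2 × 10^6 MDA-MB-468 cells in DPBS plus Matrigel. Dosing began at tumor volume of at least 150 mm3, with 7 or 8 tumors/group. Dose was 5 mg/kg i.p. daily for 21 days in 2.5% DMSO/2.5% Kolliphor EL in DPBS; controls untreated. Mice weighed and examined daily; calipers twice weekly; volume = length × width × height.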

The subject of data set [13] is Mus musculus. Put plainly: Toxicity in athymic nude mouse xenografted with human MDA-MB-468 cells assessed as weight loss at 5 mg/kg, ip administered daily for 21 days […] relative to control. It is filed as organism-based. The note with it: in vivo, 504 h. Put shortly: as §4
Data set [14] deals with HCC70. Put plainly: Selectivity ratio of LC50 for human HCC70 cells to LC50 for human MDA-MB-468 cells. It is filed as functional. Put shortly:
(§5)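 Both LC50s come from 48 h sulforhodamine B assays, with T0 density measured at treatment. LC50 is 50% cell death vs T0, interpolated by nonlinear regression. At least 3 independent experiments, concentrations in triplicate. MDA-MB-468, HCC70 and BT-549 were grown in RPMI-1640. MDA-MB-231 and MDA-MB-453 were grown in IMEM.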

For data set [15], the system named is BT-549. Put plainly: Selectivity ratio of LC50 for human BT549 cells to LC50 for human MDA-MB-468 cells. Format: functional. The essentials:
as §5

Data set [16] in a line: Selectivity ratio of LC50 for human MDA-MB-231 cells to LC50 for human MDA-MB-468 cells. It is filed as functional. The essentials: as §5
A short description of data set [17]: Selectivity ratio of LC50 for human MDA-MB-453 cells to LC50 for human MDA-MB-468 cells. It is filed as functional. The essentials:
as §5

Active and inactive are the calls of the source. The rule behind the calls is not given here.

Sequence of Cellular tumor antigen p53 (Homo sapiens) (P04637 whole entry, looked up): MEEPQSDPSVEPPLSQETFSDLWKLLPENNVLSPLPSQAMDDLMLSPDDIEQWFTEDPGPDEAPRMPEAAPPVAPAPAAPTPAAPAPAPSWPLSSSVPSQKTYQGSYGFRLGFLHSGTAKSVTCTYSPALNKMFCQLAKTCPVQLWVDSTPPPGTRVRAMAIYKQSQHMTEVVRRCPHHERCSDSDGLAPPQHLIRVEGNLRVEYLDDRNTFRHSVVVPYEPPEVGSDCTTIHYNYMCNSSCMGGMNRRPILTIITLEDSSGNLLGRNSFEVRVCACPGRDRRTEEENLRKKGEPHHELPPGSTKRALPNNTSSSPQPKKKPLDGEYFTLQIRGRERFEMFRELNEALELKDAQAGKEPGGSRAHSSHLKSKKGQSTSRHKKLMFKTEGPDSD
Sequence of Serine/threonine-protein kinase Chk2 (Homo sapiens) (O96017 whole entry): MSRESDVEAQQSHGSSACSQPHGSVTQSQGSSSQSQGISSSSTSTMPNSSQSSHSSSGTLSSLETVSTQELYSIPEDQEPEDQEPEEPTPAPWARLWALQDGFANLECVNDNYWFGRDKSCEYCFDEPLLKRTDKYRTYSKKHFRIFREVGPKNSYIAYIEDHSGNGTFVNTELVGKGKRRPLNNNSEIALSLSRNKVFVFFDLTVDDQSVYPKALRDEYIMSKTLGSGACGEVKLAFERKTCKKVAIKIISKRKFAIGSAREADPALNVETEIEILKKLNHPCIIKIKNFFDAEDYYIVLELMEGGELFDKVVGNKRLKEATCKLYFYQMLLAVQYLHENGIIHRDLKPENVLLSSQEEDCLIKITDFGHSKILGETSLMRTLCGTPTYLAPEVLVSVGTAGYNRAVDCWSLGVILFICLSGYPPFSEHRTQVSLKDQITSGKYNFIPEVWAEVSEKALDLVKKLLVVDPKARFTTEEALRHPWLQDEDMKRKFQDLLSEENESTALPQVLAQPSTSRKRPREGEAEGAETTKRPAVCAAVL

Regarding `C=C[C@@H]1C[C@H](C)C[C@H](C)[C@H]1c1c(O)ccn(O[C@@H]2C(C(=O)OC)=C[C@@H](O)[C@@H](O)[C@H]2O)c1=O`, the CC50 was determined as 600 nM in data set [1]; 39000 nM in [2]; 15000 nM in [3]; 60000 nM in [4]; 15000 nM in data set [5]. Moreover, the result in [6], in [8], in [9] and in data set [10] was Active. Moreover, the Activity result in data set [7] was “Tde”; in data set [11], “Dose-dependent effect”; in data set [13] it was 12%. For the same compound, the TGI entry in data set [12] was “Active”. For the same compound, the RatioLC50 in data set [14], in data set [15], in data set [16] and in data set [17] was 25 - 100 in each case.
In the case of `CC(=O)O[C@H]1C(=O)[C@@]2(C)[C@H]([C@H](OC(=O)c3ccccc3)[C@]3(O)C[C@H](OC(=O)[C@H](O)[C@@H](NC(=O)c4ccccc4)c4ccccc4)C(C)=C1C3(C)C)[C@]1(OC(C)=O)CO[C@@H]1C[C@@H]2O` [PACLITAXEL], the CC50 in data set [1] is 9.8 nM; in data set [2], > 31.2 nM; in data set [3], 18 nM; in data set [4] it was > 62.5 nM; in data set [5] it was 8.2 nM.

Source of the values: ChEMBL document CHEMBL3860029, “Maximiscin Induces DNA Damage, Activates DNA Damage Response Pathways, and Has Selective Cytotoxic Activity against a Subtype of Triple-Negative Breast Cancer” (J Nat Prod, 2016).
